Published values pooled from the literature.
ADRA1A: Alpha-1A adrenergic receptor (ADRA1A, Homo sapiens, UniProt P35348)
GLP2R: Glucagon-like peptide 2 receptor (GLP2R, Homo sapiens, UniProt O95838)
OPRK1: Kappa-type opioid receptor (OPRK1, Cavia porcellus, UniProt P41144)
HRH2: Histamine H2 receptor (HRH2, Homo sapiens, UniProt P25021)

SMILES | target | test | conditions | quantity | result
CCCC[C@@H](NC(=O)[C@@H](N)Cc1c(C)cc(O)cc1C)C(=O)NCC(=O)N[C@@H](Cc1ccc(F)cc1)C(=O)N(C)CCC[C@@]1(c2ccc(F)cc2)OCc2cc(C#N)ccc21 | ADRA1A | ligand displacement, radioligand | – | Ki | > 10000 nM
CC[C@H](C)[C@H](NC(=O)[C@H](CC(C)C)NC(=O)[C@H](Cc1c[nH]c2ccccc12)NC(=O)[C@H](CCCCN)NC(=O)[C@H](CC(C)C)NC(=O)[C@H](Cc1ccccc1)NC(=O)[C@H](CCC(=O)O)NC(=O)[C@H](CCC(N)=O)NC(=O)[C@@H](NC(=O)[C@H](C)NC(=O)[C@H](CC(C)C)NC(=O)[C@H](CC(=O)O)NC(=O)[C@H](CC(=O)O)NC(=O)[C@H](CC(C)C)NC(=O)[C@H](CC(C)C)NC(=O)[C@H](CCCCN)NC(=O)[C@H](CC(N)=O)NC(=O)[C@H](Cc1ccc(O)cc1)NC(=O)[C@H](CC(=O)O)NC(=O)[C@H](CO)NC(=O)[C@@H](NC(=O)[C@H](Cc1ccccc1)NC(=O)[C@@H](NC(=O)CNC(=O)[C@H](CC(=O)O)NC(=O)[C@H](C)NC(=O)[C@@H](N)Cc1c[nH]cn1)[C@@H](C)O)[C@@H](C)O)[C@@H](C)O)C(=O)N[C@@H](CC(N)=O)C(=O)N[C@@H](CCC(N)=O)C(=O)N[C@@H](CCCCN)C(=O)N[C@H](C(=O)N[C@H](C(=O)N[C@@H](CCC(N)=O)C(=O)O)[C@@H](C)O)C(C)C | GLP2R | reporter gene, agonist, luciferase | – | EC50 | 1.41 nM
Cc1cccc(C)c1C[C@H](NC(=O)[C@@H](CCCNC(=N)N)NC(=O)[C@@H](N)Cc1c(C)cc(O)cc1C)C(=O)N[C@@H](CCCCN)C(N)=O | OPRK1 | ligand displacement, radioligand | cell membranes | Ki | 4.7 nM
CC(C)C[C@H](NC(=O)[C@H](CCCCN)NC(=O)[C@@H]1CCCN1C(=O)[C@@H](N)CCCNC(=N)N)C(=O)N[C@@H](CCCCN)C(=O)O | ADRA1A | cell-free assay, radioligand | – | Ki | > 10000 nM
Cc1cc(O)cc(C)c1C[C@H](N)C(=O)N[C@H](CCCNC(=N)N)C(=O)N[C@@H](Cc1c[nH]c2ccccc12)C(=O)N[C@@H](CCCCN)C(N)=O | OPRK1 | ligand displacement, radioligand | cell membranes | Ki | 16.5 nM
CNc1nc2cc(OCCCCN3CCN(c4cccc(Cl)c4Cl)CC3)ccc2s1 | HRH2 | ligand displacement, radioligand | – | Ki | 310 nM
Cc1cc(O)cc(C)c1C[C@H](C)C(=O)N[C@@H]1C/C=C/CC[C@@H](C(N)=O)NC(=O)[C@H](Cc2ccccc2)NC(=O)[C@H](Cc2ccccc2)NC1=O | OPRK1 | ligand displacement, radioligand | cell membranes | Ki | 635 nM
CCc1cccc(C)c1C[C@H](NC(=O)[C@@H](CCCNC(=N)N)NC(=O)[C@@H](N)Cc1c(C)cc(O)cc1C)C(=O)N[C@@H](CCCCN)C(N)=O | OPRK1 | ligand displacement, radioligand | cell membranes | Ki | 0.961 nM
CC[C@H](C)[C@H](NC(=O)[C@H](CO)NC(=O)[C@H](CC(=O)O)NC(=O)[C@H](CC(C)C)NC(=O)[C@@H](NC(=O)[C@H](CCCCN)NC(=O)[C@H](CC(N)=O)NC(=O)[C@@H](NC(=O)[C@H](CC(=O)O)NC(=O)[C@H](CO)NC(=O)[C@@H](NC(=O)[C@H](Cc1ccccc1)NC(=O)[C@H](CO)NC(=O)CNC(=O)[C@H](CC(=O)O)NC(=O)[C@@H](NC(=O)[C@@H](N)Cc1c[nH]cn1)C(C)C)[C@@H](C)O)C(C)C)C(C)C)C(=O)N[C@@H](C)C(=O)N[C@@H](C)C(=O)N[C@@H](CCCCN)C(=O)N[C@@H](CCC(=O)O)C(=O)N[C@@H](Cc1ccc(O)cc1)C(=O)N[C@@H](CC(C)C)C(=O)N[C@@H](CCC(N)=O)C(=O)N[C@@H](Cc1c[nH]c2ccccc12)C(=O)N[C@H](C(=O)N[C@@H](CCSC)C(=O)N[C@@H](CC(N)=O)C(=O)N[C@@H](CO)C(=O)N[C@@H](CCCCN)C(=O)N[C@@H](C)C(=O)N[C@@H](CO)C(=O)NCC(=O)O)C(C)C | GLP2R | reporter gene, agonist, luciferase | – | EC50 | > 1000 nM
N=C(N)NCCC[C@@H]1NC(=O)[C@H](Cc2ccc(O)cc2)NC(=O)[C@@H](CCCCN)NC(=O)[C@@H](Cc2ccccc2)NC1=O | OPRK1 | ligand displacement, radioligand | cell membranes | Ki | 4850 nM
OC(c1ccc(F)cc1)C(F)(F)CCN1CCC(O)(c2ccc(Cl)cc2)CC1 (racemic) | HRH2 | cell-free assay, radioligand | – | Ki | 4830 nM
CCCC[C@@H](NC(=O)[C@@H](N)Cc1ccc(O)cc1)C(=O)NCC(=O)N[C@@H](Cc1ccc(F)cc1)C(=O)N(C)CCC[C@@]1(c2ccc(F)cc2)OCc2cc(C#N)ccc21 | ADRA1A | ligand displacement, radioligand | – | Ki | 6600 nM
Cc1cc(O)cc(C)c1C[C@H](N)C(=O)N[C@H](C)C(=O)N[C@@H](Cc1ccccc1)C(=O)N[C@@H](CCCN)C(N)=O | OPRK1 | ligand displacement, radioligand | cell membranes | Ki | 32 nM
